Variants at the floor of the assay were thinned out.
B1: tRNA (parent)
chain: GUUCCGUUGGCGUAAUGGUAACGCGUCUCCCUCCUAAGGAGAAGACUGCGGGUUCGAGUCCCGUACGGAACG

Variants of: B1
Assay: yeast fitness relative to wild type (ratio to wild type); higher = fitter; tRNA-Arg(CCU), competitive growth, 37 C, YPD
Summary of the method: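 For this measurement, the tRNA-Arg(CCU) gene was varied by chemical synthesis at a 3% per-site mutation rate across 69 sites, and each variant was placed at the native genomic locus in Saccharomyces cerevisiae. The pooled strains went through a 24-hour competition in YPD at 37°C in six parallel replicates, with amplicons from start and end populations read by 100-nucleotide paired-end sequencing. Darwinian fitness relative to wild type followed from the change in each genotype's frequency. Genotypes needed ≥ 100 starting reads, and estimates < 0.5 were set to 0.5.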

| Variant | yeast fitness |
| --- | --- |
| C29U A42G A43G | ≤ 0.5 |
| C29G G38A U53A U64A | ≤ 0.5 |
| U28A C34U G41C G51A U53A U59C A70U | ≤ 0.5 |
| U28G C31U A40C A57G | 0.837 |
| U28C A40C G56C A65G | ≤ 0.5 |
| C27U A45G U53C | 0.544 |
| C29A G38A A69U | 0.583 |
| C29A A57U C60G | ≤ 0.5 |
| C29A U35C C66U | ≤ 0.5 |
| U28A A69U | 0.749 |
| C29U C34U A57C U64C | 0.549 |
| C27U C49G | 0.916 |
| C29A G51A C55A G56C A65U | ≤ 0.5 |
| C27U G38C A57G A65C | ≤ 0.5 |
| U28A C31U | 0.7 |
| C29U C30G U59A | 0.617 |
| C29A C49A | 0.506 |
| C29A G44A C49A U59A | ≤ 0.5 |
| C29A C31U A37U A65G | ≤ 0.5 |
| U28C A37C A69C | ≤ 0.5 |
| C29A A42U U64C | ≤ 0.5 |
| U28C G52C A65C | 0.596 |
| C29G A40U G50C G67U A69G | ≤ 0.5 |
| C29G A43C C55G | 0.657 |

| Variant | yeast fitness |
| --- | --- |
| U28C A65U | 0.855 |
| C29U A36C G56A | ≤ 0.5 |
| C29A A57G | 0.646 |
| C29A A57U | ≤ 0.5 |
| C29A G56C A57U | 0.583 |
| C27U U47A G68C | ≤ 0.5 |
| C29G A40U G58A | ≤ 0.5 |
| C29A A37G U64A A70U | ≤ 0.5 |
| U28C G58C | 0.912 |
| U28A C66A | 0.575 |
| C29G U35G C60U | ≤ 0.5 |
| C27U C31U G52C U59G | ≤ 0.5 |
| U28C A42C C60U | 0.589 |
| C29G C55U C62U | 0.567 |
| C27U G38A C55A | ≤ 0.5 |
| C29G C30U U47C | ≤ 0.5 |
| C27U U54G A65C | ≤ 0.5 |
| C27U U28G C31A G58C | ≤ 0.5 |
| C27U C30G | 0.624 |
| C27U A42U A43U U47C | 0.577 |
| C29A G39A | 0.725 |
| U28C G44C G56C | 0.7 |
| C27U A40G U64C | 0.602 |
| C27U A40G U64A | ≤ 0.5 |

| Variant | yeast fitness |
| --- | --- |
| U28A U32C G39C | 0.542 |
| C29G C33U | ≤ 0.5 |
| C29U C49U C55G G58A | ≤ 0.5 |
| U28A C30U | 0.667 |
| C27U C46U G48A A70C | 0.669 |
| C29U A69U | 0.868 |
| C29U C30U U59A G63C | ≤ 0.5 |
| C27U A40C A57U | 0.606 |
| C29G C33U A37G A40C | ≤ 0.5 |
| C27U U32A | 0.993 |
| C29A G50C | 0.553 |
| C27U C29G C31A | ≤ 0.5 |
| C27U A36G | 0.85 |
| C27U A43G C46G A69C | ≤ 0.5 |
| C29A C31U | 0.713 |
| C29A C31G | 0.677 |
| C29G U54C | 0.664 |
| C29G G50C A65U | ≤ 0.5 |
| C29U C55G A65U | ≤ 0.5 |
| C27U U35C | 0.754 |
| C27U G58A G63A | 0.53 |
| U28C A69C | 0.94 |
| C29U C31U U54G A65U A69U | ≤ 0.5 |
| U28G G38C A40G | 0.546 |

| Variant | yeast fitness |
| --- | --- |
| C29A A40U U47A | 0.772 |
| U28G A40U | 0.843 |
| C29U A43G C49A | 0.615 |
| U28A A36U C61A A69U | ≤ 0.5 |
| U28C A37U A40U C49G A57U G68C A70G | 0.624 |
| C29A C34U G51A G52C U64C | 0.663 |
| C27U A45G U64A | 0.553 |
| U28G G38U | 0.711 |
| C29G C33G G41C G67C | ≤ 0.5 |
| C29G C46A A57G U59C | ≤ 0.5 |
| C29G U32A U47C C62A | ≤ 0.5 |
| C27U U47C G68A | 0.672 |
| C27U G44A | 0.887 |
| U28C G51C | 0.502 |
| C27U C33U A40C A57G C66U | ≤ 0.5 |
| C29G U32G | ≤ 0.5 |
| C29A A37G C60A C66U | ≤ 0.5 |
| U28C G50U A65C | ≤ 0.5 |
| C27U C29A A36U A40C G41A A65U | ≤ 0.5 |
| C27U C55U A70U | 0.504 |
| C27U G51C U59C | ≤ 0.5 |
| C29U C34A A70U | ≤ 0.5 |
| C27U U32C C55A | ≤ 0.5 |
| C29U C30A C61U | ≤ 0.5 |

| Variant | yeast fitness |
| --- | --- |
| C29U C30A C61G | ≤ 0.5 |
| U28C G39C G44C C46U | ≤ 0.5 |
| C29U C31U C33G U35C | 0.588 |
| C27U A57U G58C | 0.667 |
| U28C G38C A45U G68A A69C | ≤ 0.5 |
| U28G A36U C60U | ≤ 0.5 |
| U28G C46U C60A A65U A69U | ≤ 0.5 |
| C29A G44A U64C | 0.56 |
| C27U G48A A65U | 0.714 |
| U28G A43G A45G C49U A57U | ≤ 0.5 |
| U28G C29U A45C | ≤ 0.5 |
| U28G C30G A40C A42U G51A | ≤ 0.5 |
| U28A U32C A43C A57C | ≤ 0.5 |
| C27U G39A G68U | 0.54 |
| U28C A42G | 0.913 |
| C27U C62G | 0.669 |
| U28C A37C A40U | 0.568 |
| C29G C30U A36C A40G | ≤ 0.5 |
| C29G C33U C61U A69C | ≤ 0.5 |
| C29G G38A | 0.614 |
| C29U A43U G52C U59A | ≤ 0.5 |
| C29G C31G C49A | ≤ 0.5 |
| C27U G48A | 1.1 |
| U28C U32A G44A A57C | ≤ 0.5 |

| Variant | yeast fitness |
| --- | --- |
| C29G C33U C66U | ≤ 0.5 |
| C27U C31U C55U | 0.643 |
| C27U A45C G48A A57U G67A | ≤ 0.5 |
| C29G G68U | 0.68 |
| U28A A45G A69C | ≤ 0.5 |
| U28C A57C | 0.586 |
| C27U U28A U32A C34U A36C U47C C55A | ≤ 0.5 |
| C27U A37U G67A | ≤ 0.5 |
| U28C A45U C55A C66A | ≤ 0.5 |
| U28A U53A | 0.6 |
| U28C A70U | 0.87 |
| U28C C49G | 0.909 |
| C27U C49U A57G | 0.703 |
| C27U G38C A40C A42C | ≤ 0.5 |
| C29G C33U G58C C60G C62A | ≤ 0.5 |
| C27U C46A A57C | 0.726 |
| C29G A37G A57U | 0.617 |
| C29G U35A G48C | ≤ 0.5 |
| C29U C30A U59G A69C | ≤ 0.5 |
| C29U A37C G41A A70C | ≤ 0.5 |
| U28C U35G A69C | ≤ 0.5 |
| U28A C30U A37C G41C | 0.542 |
| C29U A45C A57G A65U | ≤ 0.5 |
| C27U G51C C55A A65C | ≤ 0.5 |

| Variant | yeast fitness |
| --- | --- |
| C29G U32C A40U C61U C66U | ≤ 0.5 |
| C27U C33U C66U | 0.536 |
| C29U C49U C55A | ≤ 0.5 |
| U28G C29G C62A | 0.711 |
| C29G G44A G56C C62A G67C | ≤ 0.5 |
| C29G G38A A43G G50A | ≤ 0.5 |
| C29G C30A | 0.585 |
| C29U C62U A70U | 0.532 |
| C29U A45C | 0.778 |
| C27U G50C | 0.618 |
| U28G C30A G51U | ≤ 0.5 |
| C29G C34A A37G | ≤ 0.5 |
| C29G A57G | 0.715 |
| U28A C30G A36C | ≤ 0.5 |
| C27U C33A A37U A57G | ≤ 0.5 |
| C29U C66G A70C | ≤ 0.5 |
| C29A C46U C60U | ≤ 0.5 |
| C29U C33U U54A | ≤ 0.5 |
| C29U C61U A70G | 0.728 |
| C27U C33G C34G G44A G50A G52A | 0.558 |
| C27U C55U G67C | 0.572 |
| U28A C31A G44A | 0.568 |
| C29G U54G U59A | ≤ 0.5 |

From the RNAGym collection of RNA variant scans (doi:10.1126/science.aae0568)
